Laboratory results as given in ChEMBL document CHEMBL1275252, “First survey of metallo-beta-lactamases in clinical isolates of Pseudomonas aeruginosa in a German university hospital” (2010).
In brackets after ≈: the same amount, converted by molar mass.

Experiments:
Type in all cases: functional
Pseudomonas aeruginosa [1] = assay: Antimicrobial activity against Pseudomonas aeruginosa isolate PA462 expressing VIM-2 beta-lactamase
Pseudomonas aeruginosa [2] = assay: Antimicrobial activity against metallo-beta-lactamase-negative Pseudomonas aeruginosa isolate PA509
Pseudomonas aeruginosa [3] = assay: Antimicrobial activity against metallo-beta-lactamase-negative Pseudomonas aeruginosa isolate PA479
Pseudomonas aeruginosa [4] = assay: Antimicrobial activity against Pseudomonas aeruginosa isolate PA399 expressing VIM-2 beta-lactamase
Pseudomonas aeruginosa [5] = assay: Antimicrobial activity against Pseudomonas aeruginosa isolate PA477 expressing VIM-2 beta-lactamase
Pseudomonas aeruginosa [6] = assay: Antimicrobial activity against Pseudomonas aeruginosa isolate PA469 expressing VIM-2 beta-lactamase
Pseudomonas aeruginosa [7] = assay: Antimicrobial activity against Pseudomonas aeruginosa isolate PA465 expressing VIM-2 beta-lactamase
Pseudomonas aeruginosa [8] = assay: Antimicrobial activity against metallo-beta-lactamase-negative Pseudomonas aeruginosa isolate PA494
Pseudomonas aeruginosa [9] = assay: Antimicrobial activity against metallo-beta-lactamase-negative Pseudomonas aeruginosa isolate PA459
How it was run: (§1)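 MBL-negative clinical P. aeruginosa isolates with reduced imipenem susceptibility, collected at the study hospital, some from cystic fibrosis patients. Species identity was confirmed by automated Gram-negative identification card. MIC was read in μg/ml.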

Pseudomonas aeruginosa [10] = assay: Antimicrobial activity against metallo-beta-lactamase-negative Pseudomonas aeruginosa isolate PA460
Pseudomonas aeruginosa [11] = assay: Antimicrobial activity against Pseudomonas aeruginosa isolate PA510 expressing VIM-2 beta-lactamase
Pseudomonas aeruginosa [12] = assay: Antimicrobial activity against Pseudomonas aeruginosa isolate PA481 expressing VIM-2 beta-lactamase
Pseudomonas aeruginosa [13] = assay: Antimicrobial activity against metallo-beta-lactamase-negative Pseudomonas aeruginosa isolate PA507; how it was run: as §1
Pseudomonas aeruginosa [14] = assay: Antimicrobial activity against Pseudomonas aeruginosa isolate PA500 expressing VIM-1 beta-lactamase
Pseudomonas aeruginosa [15] = assay: Antimicrobial activity against metallo-beta-lactamase-negative Pseudomonas aeruginosa isolate PA483
Pseudomonas aeruginosa [16] = assay: Antimicrobial activity against Pseudomonas aeruginosa isolate PA475 expressing VIM-2 beta-lactamase

| SMILES | MIC (Pseudomonas aeruginosa [1]) | MIC (Pseudomonas aeruginosa [2]) | MIC (Pseudomonas aeruginosa [3]) | MIC (Pseudomonas aeruginosa [4]) | MIC (Pseudomonas aeruginosa [5]) | MIC (Pseudomonas aeruginosa [6]) | MIC (Pseudomonas aeruginosa [7]) | MIC (Pseudomonas aeruginosa [8]) | MIC (Pseudomonas aeruginosa [9]) | MIC (Pseudomonas aeruginosa [10]) | MIC (Pseudomonas aeruginosa [11]) | MIC (Pseudomonas aeruginosa [12]) | MIC (Pseudomonas aeruginosa [13]) | MIC (Pseudomonas aeruginosa [14]) | MIC (Pseudomonas aeruginosa [15]) | MIC (Pseudomonas aeruginosa [16]) |
| --- | --- | --- | --- | --- | --- | --- | --- | --- | --- | --- | --- | --- | --- | --- | --- | --- |
| NCC[C@H](O)C(=O)N[C@@H]1C[C@H](N)[C@@H](O[C@H]2O[C@H](CN)[C@@H](O)[C@H](O)[C@H]2O)[C@H](O)[C@H]1O[C@H]1O[C@H](CO)[C@@H](O)[C@H](N)[C@H]1O [AMIKACIN] | 4 µg/mL (≈ 6.83 µM) | 64 µg/mL (≈ 109 µM) | 8 µg/mL (≈ 13.7 µM) | 8 µg/mL (≈ 13.7 µM) | 8 µg/mL (≈ 13.7 µM) | 8 µg/mL (≈ 13.7 µM) | 8 µg/mL (≈ 13.7 µM) | 8 µg/mL (≈ 13.7 µM) | 2 µg/mL (≈ 3.42 µM) | 4 µg/mL (≈ 6.83 µM) | 4 µg/mL (≈ 6.83 µM) | 8 µg/mL (≈ 13.7 µM) | 16 µg/mL (≈ 27.3 µM) | ≤ 2 µg/mL | 2 µg/mL (≈ 3.42 µM) | 4 µg/mL (≈ 6.83 µM) |
| C[C@H]1[C@H](NC(=O)/C(=N\OC(C)(C)C(=O)O)c2csc(N)n2)C(=O)N1S(=O)(=O)O [AZTREONAM] | 16 µg/mL (≈ 36.7 µM) | 8 µg/mL (≈ 18.4 µM) | 32 µg/mL (≈ 73.5 µM) | 16 µg/mL (≈ 36.7 µM) | 16 µg/mL (≈ 36.7 µM) | 16 µg/mL (≈ 36.7 µM) | 16 µg/mL (≈ 36.7 µM) | 16 µg/mL (≈ 36.7 µM) | 16 µg/mL (≈ 36.7 µM) | 16 µg/mL (≈ 36.7 µM) | ≥ 64 µg/mL | 16 µg/mL (≈ 36.7 µM) | 16 µg/mL (≈ 36.7 µM) | 4 µg/mL (≈ 9.19 µM) | 64 µg/mL (≈ 147 µM) | 16 µg/mL (≈ 36.7 µM) |
